Data as given in publication PMC4136711 (Journal of Medicinal Chemistry, 2014).

Columns and labels:
PRC2 complex = PRC2 complex (Homo sapiens, UniProt Q15910); test: Selectivity assay; type: biochemical; details: read-out: estimated IC50 PRC2
Summary of the method: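 Tritium-labelled methyl transfer from 3H-SAM to peptide substrate, with substrates near their Km values for the enzyme. Test compound ranged from 100 nM to 100 μM. Reactions were quenched with 7.5 M guanidine hydrochloride, diluted in 20 mM Tris pH 8.0, and captured on FlashPlates for 1 h before counting CPM. The no-compound signal defined 100% activity and the no-enzyme signal defined 0%.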

L3MBTL1 = L3MBTL1 (Homo sapiens, UniProt Q9Y468); details: methyllysine reader protein
SETD8 = molecular target: T1, SETD8 (Homo sapiens, UniProt Q9NQR1); type: binding
T1 sequence (Q9NQR1 257-378 limits assumed): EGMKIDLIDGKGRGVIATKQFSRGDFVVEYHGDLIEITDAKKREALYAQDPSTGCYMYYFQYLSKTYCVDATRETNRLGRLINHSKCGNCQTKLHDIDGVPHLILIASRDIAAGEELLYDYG

Chain of L3MBTL1 (Q9Y468 whole entry, species assumed): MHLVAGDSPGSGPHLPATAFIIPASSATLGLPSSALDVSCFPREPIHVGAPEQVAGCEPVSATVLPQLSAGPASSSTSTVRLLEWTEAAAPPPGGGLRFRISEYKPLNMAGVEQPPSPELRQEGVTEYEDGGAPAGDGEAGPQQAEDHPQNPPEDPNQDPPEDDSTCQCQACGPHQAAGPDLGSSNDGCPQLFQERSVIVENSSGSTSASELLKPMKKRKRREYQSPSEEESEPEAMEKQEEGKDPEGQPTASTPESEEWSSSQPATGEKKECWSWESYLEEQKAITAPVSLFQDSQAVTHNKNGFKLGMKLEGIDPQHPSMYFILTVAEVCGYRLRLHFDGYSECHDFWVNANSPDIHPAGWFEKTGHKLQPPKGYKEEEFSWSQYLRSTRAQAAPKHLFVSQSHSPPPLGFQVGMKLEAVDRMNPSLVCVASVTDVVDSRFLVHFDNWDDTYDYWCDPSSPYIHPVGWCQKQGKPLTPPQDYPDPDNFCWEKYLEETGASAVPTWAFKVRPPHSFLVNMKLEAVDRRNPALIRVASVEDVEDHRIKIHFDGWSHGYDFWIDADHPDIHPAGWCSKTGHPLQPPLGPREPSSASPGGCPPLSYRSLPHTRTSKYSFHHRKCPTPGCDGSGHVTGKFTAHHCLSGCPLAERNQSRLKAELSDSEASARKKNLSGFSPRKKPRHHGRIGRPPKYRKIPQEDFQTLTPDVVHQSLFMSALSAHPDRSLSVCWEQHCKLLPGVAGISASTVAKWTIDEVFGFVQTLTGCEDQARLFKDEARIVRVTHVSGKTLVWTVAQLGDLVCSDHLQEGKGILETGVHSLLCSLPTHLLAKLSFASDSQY
Chain of PRC2 complex (Q15910 whole entry): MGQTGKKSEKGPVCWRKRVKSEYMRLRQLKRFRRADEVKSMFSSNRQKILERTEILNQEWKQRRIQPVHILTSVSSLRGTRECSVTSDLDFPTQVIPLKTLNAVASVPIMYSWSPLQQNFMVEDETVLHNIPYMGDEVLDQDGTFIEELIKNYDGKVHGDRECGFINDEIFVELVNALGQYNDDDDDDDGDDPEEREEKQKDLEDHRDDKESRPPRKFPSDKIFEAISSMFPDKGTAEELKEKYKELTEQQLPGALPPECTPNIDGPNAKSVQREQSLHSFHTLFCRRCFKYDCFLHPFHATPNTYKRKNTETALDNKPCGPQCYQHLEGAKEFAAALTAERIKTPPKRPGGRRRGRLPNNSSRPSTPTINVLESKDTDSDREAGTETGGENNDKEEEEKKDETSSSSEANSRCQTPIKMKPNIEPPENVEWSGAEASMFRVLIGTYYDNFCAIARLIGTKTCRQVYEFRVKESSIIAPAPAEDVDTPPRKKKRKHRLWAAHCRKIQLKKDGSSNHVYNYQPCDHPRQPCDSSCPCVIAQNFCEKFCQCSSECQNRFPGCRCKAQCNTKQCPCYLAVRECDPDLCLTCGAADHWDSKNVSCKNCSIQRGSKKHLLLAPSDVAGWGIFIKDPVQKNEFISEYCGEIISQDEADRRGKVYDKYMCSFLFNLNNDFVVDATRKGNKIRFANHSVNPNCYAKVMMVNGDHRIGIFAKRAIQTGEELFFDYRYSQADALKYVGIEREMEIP
Chain of PRC2 complex (O75530 whole entry partner): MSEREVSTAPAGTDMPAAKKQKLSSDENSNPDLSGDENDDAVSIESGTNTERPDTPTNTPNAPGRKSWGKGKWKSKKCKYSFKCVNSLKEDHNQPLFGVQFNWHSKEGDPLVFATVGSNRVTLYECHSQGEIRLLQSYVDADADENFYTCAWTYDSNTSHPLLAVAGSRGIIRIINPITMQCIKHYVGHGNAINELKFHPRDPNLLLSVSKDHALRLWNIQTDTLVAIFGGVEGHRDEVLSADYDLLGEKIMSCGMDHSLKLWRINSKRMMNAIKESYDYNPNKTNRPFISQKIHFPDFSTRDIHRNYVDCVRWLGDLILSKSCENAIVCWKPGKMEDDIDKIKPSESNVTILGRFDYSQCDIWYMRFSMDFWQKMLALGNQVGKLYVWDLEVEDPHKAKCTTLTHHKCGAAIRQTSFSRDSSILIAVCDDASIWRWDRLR
Chain of PRC2 complex (Q15022 whole entry partner): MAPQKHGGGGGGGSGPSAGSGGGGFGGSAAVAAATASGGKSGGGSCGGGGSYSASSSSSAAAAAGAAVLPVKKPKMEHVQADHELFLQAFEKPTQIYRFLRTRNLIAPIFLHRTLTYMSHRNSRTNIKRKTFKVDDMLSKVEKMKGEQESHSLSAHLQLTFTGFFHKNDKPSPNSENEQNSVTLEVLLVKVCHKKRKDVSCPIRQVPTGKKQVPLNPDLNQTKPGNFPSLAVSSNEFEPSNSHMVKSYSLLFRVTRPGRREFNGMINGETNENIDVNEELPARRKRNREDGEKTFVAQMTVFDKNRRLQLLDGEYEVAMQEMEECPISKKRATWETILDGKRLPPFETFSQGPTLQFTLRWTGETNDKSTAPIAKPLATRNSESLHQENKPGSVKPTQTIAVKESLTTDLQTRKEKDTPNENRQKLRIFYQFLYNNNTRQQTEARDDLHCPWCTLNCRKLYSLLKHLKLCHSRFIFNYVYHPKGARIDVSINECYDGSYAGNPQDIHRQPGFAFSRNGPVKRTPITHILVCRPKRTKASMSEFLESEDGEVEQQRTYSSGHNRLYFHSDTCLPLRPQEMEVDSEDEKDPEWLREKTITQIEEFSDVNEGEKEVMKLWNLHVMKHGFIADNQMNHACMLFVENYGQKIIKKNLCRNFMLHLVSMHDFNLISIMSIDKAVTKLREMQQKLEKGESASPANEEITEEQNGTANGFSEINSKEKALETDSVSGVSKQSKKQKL

Row | SMILES | potency estimated from few doses (PRC2 complex) | Activity for L3MBTL1 (L3MBTL1) | Displacement of FITC-labeled H4K20me peptide (FP), in words (SETD8)
1 | COc1cc2nc(N3CCCC3)nc(NCCCCCN3CCCC3)c2cc1OC [Compound 1, 6,7-Dimethoxy-2-(pyrrolidin-1-yl)-N-(5-(pyrrolidin-1-yl)pentyl)quinazolin-4-amine] | > 50 µM | no appreciable activity | –
2 | COc1cc2nc(N3CCCC3)nc(N(C)CCCCCN3CCCC3)c2cc1OC [Compound 14, 6,7-Dimethoxy-N-methyl-2-(pyrrolidin-1-yl)-N-(5-(pyrrolidin-1-yl)pentyl)quinazolin-4-amine] | – | – | did not displace the peptide
